# Publication PMC9453980 (ACS Omega, 2022)
# What was measured:
# HeLa cells [1] = experiment: RPA foci formation; format: cell-based, human
# In short: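 HeLa cells were seeded for 24 h, then treated with test agents for 24 h. They were fixed in 4% paraformaldehyde for 20 min, permeabilized with 0.3% Triton X-100 and blocked in 5% BSA. Cells were stained overnight at 4 °C for RPA2 and γH2AX, then with fluorescent secondaries and DAPI. Automated microscopy scored the percentage of RPA-foci-positive cells.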
# hPif1-HD [2] = biological target: T1, hPif1-HD (Homo sapiens, UniProt Q9H611); experiment: FP assay of DNA-binding activity
# T1 sequence (Q9H611 200-641): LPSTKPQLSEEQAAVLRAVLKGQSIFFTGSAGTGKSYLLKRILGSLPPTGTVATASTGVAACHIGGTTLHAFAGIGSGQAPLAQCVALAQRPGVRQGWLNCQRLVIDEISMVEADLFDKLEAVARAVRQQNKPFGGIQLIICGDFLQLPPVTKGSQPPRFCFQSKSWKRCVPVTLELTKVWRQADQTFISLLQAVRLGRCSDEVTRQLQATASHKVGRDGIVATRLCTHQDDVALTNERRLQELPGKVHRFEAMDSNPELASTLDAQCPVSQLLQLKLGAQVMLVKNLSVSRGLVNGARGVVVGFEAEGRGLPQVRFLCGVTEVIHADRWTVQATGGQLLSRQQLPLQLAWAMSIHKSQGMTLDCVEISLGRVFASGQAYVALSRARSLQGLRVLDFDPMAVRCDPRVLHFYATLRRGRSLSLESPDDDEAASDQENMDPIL
# In short: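 Fluorescence polarization read at ex 480/em 520 nm. The hPif1 helicase domain (aa200-641, His6-tagged) was at 10 μM with 0.5 μM FAM-labelled DNA and a titration of test compound. Buffer was 25 mM Tris-HCl pH 7.5, 5 mM MgCl2, with no DTT. IC50 was obtained by fitting the binding curves.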
# BaPif1 [3] = experiment: ATPase activity assay; format: biochemical, Bacteroides sp. 2-1-16; conditions: read-out: IC50, inhibition of ATPase activity of BaPif1
# In short: (§1)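 ATP depletion (luciferase) assay. BaPif1 (GST fusion expressed in E. coli BL21(DE3), tag cleaved) or hPif1 helicase domain (aa200-641, N-terminal His6, E. coli BL21(DE3)), at 0.1 mg/mL. Protein was preincubated with a compound dilution series for 30 min at 25 °C in 20 mM Tris-HCl pH 7.5, 150 mM NaCl, 5 mM MgCl2, 5% DMSO final. 100 nM ssDNA and 100 nM ATP were added, 10 min at 25 °C, then stopped with NaOH. Remaining ATP was read as firefly luciferase luminescence.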
# BaPif1 [4] = experiment: F-EMSA assay of BaPif1-dT12 interaction; format: binding, Bacteroides sp. 2-1-16
# "Cys-conserved" kinases = conditions: 10 μM TD, panel of 68 kinases; cited from earlier work
# BaPif1 C380A mutant [5] = experiment: FP assay of DNA-binding activity, C380A mutant; design: species or system Bacteroides sp. 2-1-16
# In short: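 FP competition with FAM-labelled DNA in 25 mM Tris-HCl pH 7.5, 5 mM MgCl2 (ex 480/em 520 nm). The C380A point mutant was made by PCR mutagenesis and purified as for wild type, and was compared with wild-type BaPif1. Each protein was held with 50 μM test compound across a range of DTT concentrations to give dose-response curves.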
# BaPif1 [6] = experiment: Filtration-dilution reversibility experiment; format: biochemical, Bacteroides sp. 2-1-16; conditions: 50 μM compound, three filtration and dilution cycles, 1000-fold dilution
# In short: (§2)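 Reversibility test. Wild-type or C380A BaPif1 at 0.1 mg/mL in ATPase buffer was incubated 30 min with 5% DMSO or 50 μM compound in 5% DMSO. It was concentrated on a 10 kDa cut-off centrifugal filter and the retentate diluted 10-fold with buffer. This was done three times (1000-fold total). Residual ATPase activity was then measured by the luciferase ATP assay and expressed as percent inhibition.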
# hPif1-HD [7] = biological target: T1, hPif1-HD; experiment: Helicase; format: biochemical; conditions: 20 μM hPif1-HD, 20 bp dsDNA with 5′ dT55 tail
# hPif1-HD [8] = biological target: T1, hPif1-HD; experiment: ATPase activity assay; format: biochemical
# In short: as §1
# BaPif1 C380A mutant [9] = experiment: Filtration-dilution reversibility experiment, C380A mutant; format: biochemical, Bacteroides sp. 2-1-16; conditions: filtration experiments
# In short: as §2
# BaPif1 C234A mutant = experiment: FP assay of DNA-binding activity, C234A mutant; design: species or system Bacteroides sp. 2-1-16
# GSK-3β = conditions: cited from earlier work
# BaPif1 [10] = experiment: Helicase; format: biochemical, Bacteroides sp. 2-1-16; conditions: gel-based titration
# HeLa cells [11] = experiment: Western blot of Pif1, RPA2 and γH2AX; format: cell-based, human; conditions: 10 μM TD combined with 2.5 mM HU
# In short: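 HeLa lysates were made in RIPA buffer with protease inhibitor at 4 °C and quantified by BCA. 10−30 μg per lane was run on SDS-PAGE and blotted to PVDF. Membranes were blocked 1 h in 5% milk and probed overnight at 4 °C for Pif1, RPA2, γH2AX and GAPDH (loading control). HRP anti-mouse secondary (1:5000, 1 h) and ECL detection followed.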
# [12] = test system: BaPif1 (Bacteroides sp. 2-1-16); experiment: fluorescence polarization
molecule,measurement,setting,value
"NC(=O)NO [HU, hydroxyurea]",Induction of RPA foci formation,HeLa cells [1]; 2.5 mM HU,efficiently induce RPA foci formation
"O=c1sn(-c2cccc3ccccc23)c(=O)n1Cc1ccccc1 [TD, Tideglusib]",IC50,hPif1-HD [2],5.79 ± 0.6 µM
same,IC50,BaPif1 [3],2.3 ± 0.13 µM
same,"Blocking of ssDNA binding to BaPif1 (F-EMSA), in words",BaPif1 [4],could block the binding of single-stranded DNA (ssDNA) to the BaPif1 protein
same,"Number of ""Cys-conserved"" kinases significantly inhibited","""Cys-conserved"" kinases",10 of the 26
same,Sensitivity of C380A mutant to the compound compared with wild-type,BaPif1 C380A mutant [5],less sensitive
same,Reversibility of inhibition of BaPif1 ATPase activity after filtration-dilution,BaPif1 [6],irreversible
same,Concentration at which helicase activity of hPif1-HD was inhibited,hPif1-HD [7],7.8 µM
same,IC50,hPif1-HD [8],2.5 ± 0.1 µM
same,Reversibility of inhibition of C380A ATPase activity after filtration,BaPif1 C380A mutant [9],reversible
same,Reduction of RPA foci formation,"HeLa cells [1]; 10 μM TD combined with 2.5 mM HU, 24 h",20%
same,Sensitivity of C234A mutant to the compound compared with wild-type,BaPif1 C234A mutant,little change
same,Reversibility of GSK-3β inhibition,GSK-3β,irreversibly
same,Concentration at which unwinding (helicase) activity of BaPif1 was inhibited,BaPif1 [10],4 µM
same,Protein level of Pif1 and RPA,HeLa cells [11],did not alter
same,Protein level of γH2AX,HeLa cells [11],slightly decreased
TTTTTTTTTTTTTTTTTT [FAM-dT18],Kd,[12],7 µM
